In ChEMBL document CHEMBL1629686, “Substrate selectivity and a novel role in inhibitor discrimination by residue 237 in the KPC-2 beta-lactamase” (Antimicrob Agents Chemother, 2010):
Converted amounts (≈) assume the structure as drawn.

What was measured:
Escherichia coli [1] = assay: Antimicrobial activity against Escherichia coli DH10B harboring beta-lactamase KPC-2 T237M mutant by agar dilution method; assay type: functional; conditions: K-12 DH10B
In short: (§1)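 LB agar dilution MICs followed CLSI criteria, with inocula applied by Steers replicator. […] Piperacillin-tazobactam was tested at an 8:1 ratio. Wild-type and mutant blaKPC-2 were carried on pBC SK(+), or wild type on pBR322-catI, in E. coli DH10B.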

Klebsiella pneumoniae [2] = assay: Selectivity index, Ratio of Kcat/Km for Klebsiella pneumoniae 1534 beta-lactamase KPC-2 T237S mutant to ratio of Kcat/Km for Klebsiella pneumoniae 1534 beta-lactamase KPC-2 by spectrophotometric analysis
In short: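 Kinetics used purified enzymes in 10 mM PBS, pH 7.4, room temperature, with 10 nM enzyme and substrate in excess. Km and Vmax came from a Michaelis-Menten fit. kcat/Km of the variant was compared with wild type as ΔΔG = −RT ln of the kcat/Km ratio.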

Escherichia coli [3] = assay: Antimicrobial activity against Escherichia coli DH10B harboring beta-lactamase KPC-2 T237K mutant by agar dilution method; assay type: functional; conditions: K-12 DH10B; in short: as §1
Escherichia coli [4] = assay: Antimicrobial activity against Escherichia coli DH10B harboring beta-lactamase KPC-2 T237A mutant by agar dilution method; assay type: functional; conditions: K-12 DH10B; in short: as §1
Escherichia coli [5] = assay: Antimicrobial activity against Escherichia coli DH10B harboring plasmid […] by agar dilution method; assay type: functional; conditions: K-12 DH10B; in short: as §1
Escherichia coli [6] = assay: Antimicrobial activity against Escherichia coli DH10B harboring beta-lactamase KPC-2 T237Q mutant by agar dilution method; assay type: functional; conditions: K-12 DH10B; in short: as §1
Escherichia coli [7] = assay: Antimicrobial activity against Escherichia coli DH10B harboring beta-lactamase KPC-2 T237H mutant by agar dilution method; assay type: functional; conditions: K-12 DH10B; in short: as §1
Escherichia coli [8] = assay: Antimicrobial activity against Escherichia coli DH10B harboring beta-lactamase KPC-2 T237G mutant by agar dilution method; assay type: functional; conditions: K-12 DH10B; in short: as §1
Klebsiella pneumoniae [9] = assay: Activity of Klebsiella pneumoniae 1534 beta-lactamase KPC-2 T237A mutant by spectrophotometric analysis
In short: (§2)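 Purified KPC-2 variant enzymes (periplasmic lysate from E. coli, preparative isoelectric focusing). Hydrolysis followed by diode-array spectrophotometry in 10 mM PBS, pH 7.4, room temperature. Enzyme at 10 nM with substrate in molar excess for pseudo-first-order conditions. Vmax and Km came from a nonlinear least-squares Michaelis-Menten fit.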

Klebsiella pneumoniae [10] = assay: Activity of Klebsiella pneumoniae 1534 beta-lactamase KPC-2 T237S mutant by spectrophotometric analysis; in short: as §2
Escherichia coli [11] = assay: Antimicrobial activity against Escherichia coli DH10B harboring beta-lactamase KPC-2 T237W mutant by agar dilution method; assay type: functional; conditions: K-12 DH10B; in short: as §1
Escherichia coli [12] = assay: Antimicrobial activity against Escherichia coli DH10B harboring beta-lactamase KPC-2 T237V mutant by agar dilution method; assay type: functional; conditions: K-12 DH10B; in short: as §1
Escherichia coli [13] = assay: Antimicrobial activity against Escherichia coli DH10B harboring beta-lactamase KPC-2 T237E mutant by agar dilution method; assay type: functional; conditions: K-12 DH10B; in short: as §1
Escherichia coli [14] = assay: Antimicrobial activity against Escherichia coli DH10B harboring beta-lactamase KPC-2 T237I mutant by agar dilution method; assay type: functional; conditions: K-12 DH10B; in short: as §1
Escherichia coli [15] = assay: Antimicrobial activity against Escherichia coli DH10B harboring beta-lactamase KPC-2 T237D mutant by agar dilution method; assay type: functional; conditions: K-12 DH10B; in short: as §1
Escherichia coli [16] = assay: Antimicrobial activity against Escherichia coli DH10B harboring beta-lactamase KPC-2 T237Y mutant by agar dilution method; assay type: functional; conditions: K-12 DH10B; in short: as §1
Escherichia coli [17] = assay: Antimicrobial activity against Escherichia coli DH10B harboring beta-lactamase KPC-2 T237L mutant by agar dilution method; assay type: functional; conditions: K-12 DH10B; in short: as §1
Escherichia coli [18] = assay: Antimicrobial activity against Escherichia coli DH10B harboring plasmid pBR322-catI carrying beta-lactamase KPC-2 by agar dilution method; assay type: functional; conditions: K-12 DH10B; in short: as §1
Escherichia coli [19] = assay: Antimicrobial activity against Escherichia coli DH10B harboring beta-lactamase KPC-2 T237P mutant by agar dilution method; assay type: functional; conditions: K-12 DH10B; in short: as §1
Escherichia coli [20] = assay: Antimicrobial activity against Escherichia coli DH10B by agar dilution method; assay type: functional; conditions: K-12 DH10B; in short: as §1
Escherichia coli [21] = assay: Antimicrobial activity against Escherichia coli DH10B harboring beta-lactamase KPC-2 T237R mutant by agar dilution method; assay type: functional; conditions: K-12 DH10B; in short: as §1
Escherichia coli [22] = assay: Antimicrobial activity against Escherichia coli DH10B harboring beta-lactamase KPC-2 T237S mutant by agar dilution method; assay type: functional; conditions: K-12 DH10B; in short: as §1
Escherichia coli [23] = assay: Antimicrobial activity against Escherichia coli DH10B harboring beta-lactamase KPC-2 T237C mutant by agar dilution method; assay type: functional; conditions: K-12 DH10B; in short: as §1
Klebsiella pneumoniae [24] = assay: Antimicrobial activity against Klebsiella pneumoniae 1534 expressing beta-lactamase KPC-2 by agar dilution method; assay type: functional
In short: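 MICs were determined by LB agar dilution following CLSI criteria, with a Steers replicator. […] Piperacillin-tazobactam was kept at an 8:1 ratio.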

Klebsiella pneumoniae [25] = assay: Ratio of Kcat/Km for Klebsiella pneumoniae 1534 beta-lactamase KPC-2 T237S mutant by spectrophotometric analysis; in short: as §2
Klebsiella pneumoniae [26] = assay: Ratio of Kcat/Km for Klebsiella pneumoniae 1534 beta-lactamase KPC-2 T237A mutant by spectrophotometric analysis; in short: as §2
Escherichia coli [27] = assay: Antimicrobial activity against Escherichia coli DH10B harboring beta-lactamase KPC-2 T237N mutant by agar dilution method; assay type: functional; conditions: K-12 DH10B; in short: as §1
Escherichia coli [28] = assay: Antimicrobial activity against Escherichia coli DH10B harboring beta-lactamase KPC-2 T237F mutant by agar dilution method; assay type: functional; conditions: K-12 DH10B; in short: as §1
Escherichia coli [29] = assay: Antimicrobial activity against Escherichia coli DH10B harboring plasmid pBC SK(+) carrying wild type beta-lactamase KPC-2 by agar dilution method; assay type: functional; conditions: K-12 DH10B; in short: as §1
[30] = substrate: C[C@@H](O)[C@H]1C(=O)N2C(C(=O)O)=C(SCCNC=N)C[C@H]12; assay: (§3) Ratio of Kcat/Km for Klebsiella pneumoniae 1534 beta-lactamase KPC-2 by spectrophotometric analysis
In short: (§4)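 Purified KPC-2 was expressed in E. coli (DH10B or IPTG-induced Origami2 DE3 pLys), released by periplasmic lysis, and purified by preparative isoelectric focusing. It was assayed at 10 nM in 10 mM PBS pH 7.4 at room temperature, with substrate in molar excess for pseudo-first-order conditions. Hydrolysis was read on a diode-array spectrophotometer, and Vmax and Km came from nonlinear least-squares Michaelis-Menten fits.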

[31] = substrate: O=C(Cc1cccs1)N[C@@H]1C(=O)N2C(C(=O)O)=C(/C=C/c3ccc([N+](=O)[O-])cc3[N+](=O)[O-])CS[C@H]12; assay: as §3; in short: as §4
[32] = substrate: CO/N=C(\C(=O)N[C@@H]1C(=O)N2C(C(=O)O)=C(COC(C)=O)CS[C@H]12)c1csc(N)n1; assay: as §3; in short: as §4
[33] = substrate: CCN1CCN(C(=O)N[C@@H](C(=O)N[C@@H]2C(=O)N3[C@@H]2SC(C)(C)[C@@H]3C(=O)O)c2ccccc2)C(=O)C1=O; assay: as §3; in short: as §4
[34] = substrate: CC(=O)OCC1=C(C(=O)O)N2C(=O)[C@@H](NC(=O)Cc3cccs3)[C@H]2SC1; assay: as §3; in short: as §4
[35] = substrate: C[C@@H](O)[C@H]1C(=O)N2C(C(=O)O)=C(SCCNC=N)C[C@H]12; assay: (§5) Activity of Klebsiella pneumoniae 1534 beta-lactamase KPC-2 by spectrophotometric analysis; in short: as §4
[36] = substrate: O=C(Cc1cccs1)N[C@@H]1C(=O)N2C(C(=O)O)=C(/C=C/c3ccc([N+](=O)[O-])cc3[N+](=O)[O-])CS[C@H]12; assay: as §5; in short: as §4
[37] = substrate: CO/N=C(\C(=O)N[C@@H]1C(=O)N2C(C(=O)O)=C(COC(C)=O)CS[C@H]12)c1csc(N)n1; assay: as §5; in short: as §4
[38] = substrate: CCN1CCN(C(=O)N[C@@H](C(=O)N[C@@H]2C(=O)N3[C@@H]2SC(C)(C)[C@@H]3C(=O)O)c2ccccc2)C(=O)C1=O; assay: as §5; in short: as §4
[39] = substrate: CC(=O)OCC1=C(C(=O)O)N2C(=O)[C@@H](NC(=O)Cc3cccs3)[C@H]2SC1; assay: as §5; in short: as §4

Molecule: CC(=O)OCC1=C(C(=O)O)N2C(=O)[C@@H](NC(=O)Cc3cccs3)[C@H]2SC1 [CEPHALOTHIN]
- MIC (Escherichia coli [1]): 16 µg/mL (≈ 40.4 µM)
- fold change (FC) (Klebsiella pneumoniae [2]): 2.7
- MIC (Escherichia coli [3]): 4 µg/mL (≈ 10.1 µM)
- MIC (Escherichia coli [4]): 32 µg/mL (≈ 80.7 µM)
- MIC (Escherichia coli [5]): 4 µg/mL (≈ 10.1 µM)
- MIC (Escherichia coli [6]): 16 µg/mL (≈ 40.4 µM)
- MIC (Escherichia coli [7]): 16 µg/mL (≈ 40.4 µM)
- MIC (Escherichia coli [8]): 4 µg/mL (≈ 10.1 µM)
- Km (Klebsiella pneumoniae [9]): 30 µM
- kcat (Klebsiella pneumoniae [9]): 26 s⁻¹
- Km (Klebsiella pneumoniae [10]): 18 µM
- kcat (Klebsiella pneumoniae [10]): 65 s⁻¹
- MIC (Escherichia coli [11]): 32 µg/mL (≈ 80.7 µM)
- MIC (Escherichia coli [12]): 8 µg/mL (≈ 20.2 µM)
- MIC (Escherichia coli [13]): 4 µg/mL (≈ 10.1 µM)
- MIC (Escherichia coli [14]): 4 µg/mL (≈ 10.1 µM)
- MIC (Escherichia coli [15]): 4 µg/mL (≈ 10.1 µM)
- MIC (Escherichia coli [16]): 16 µg/mL (≈ 40.4 µM)
- MIC (Escherichia coli [17]): 8 µg/mL (≈ 20.2 µM)
- MIC (Escherichia coli [18]): 512 µg/mL (≈ 1290 µM)
- MIC (Escherichia coli [19]): 2 µg/mL (≈ 5.04 µM)
- MIC (Escherichia coli [20]): 4 µg/mL (≈ 10.1 µM)
- MIC (Escherichia coli [21]): 4 µg/mL (≈ 10.1 µM)
- MIC (Escherichia coli [22]): 256 µg/mL (≈ 646 µM)
- MIC (Escherichia coli [23]): 4 µg/mL (≈ 10.1 µM)
- MIC (Klebsiella pneumoniae [24]): 1020 µg/mL (≈ 2580 µM)
- kcat/Km (Klebsiella pneumoniae [25]): 3.6e+06 M⁻¹ s⁻¹
- kcat/Km (Klebsiella pneumoniae [26]): 900000 M⁻¹ s⁻¹
- MIC (Escherichia coli [27]): 4 µg/mL (≈ 10.1 µM)
- MIC (Escherichia coli [28]): 4 µg/mL (≈ 10.1 µM)
- MIC (Escherichia coli [29]): 256 µg/mL (≈ 646 µM)

B1: Carbapenem-hydrolyzing beta-lactamase KPC (Klebsiella pneumoniae), Q9F663 (protein)
chain: MSLYRRLVLLSCLSWPLAGFSATALTNLVAEPFAKLEQDFGGSIGVYAMDTGSGATVSYRAEERFPLCSSFKGFLAAAVLARSQQQAGLLDTPIRYGKNALVPWSPISEKYLTTGMTVAELSAAAVQYSDNAAANLLLKELGGPAGLTAFMRSIGDTTFRLDRWELELNSAIPGDARDTSSPRAVTESLQKLTLGSALAAPQRQQFVDWLKGNTTGNHRIRAAVPADWAVGDKTGTCGVYGTANDYAVVWPTGRAPIVLAVYTRAPNKDDKHSEAVIAAAARLALEGLGVNGQ
- kcat/Km [30]: 1e+06 M⁻¹ s⁻¹
- kcat/Km [31]: 8.7e+06 M⁻¹ s⁻¹
- kcat/Km [32]: 700000 M⁻¹ s⁻¹
- kcat/Km [33]: 3.4e+06 M⁻¹ s⁻¹
- kcat/Km [34]: 3.1e+06 M⁻¹ s⁻¹
- Km [35]: 19 µM
- kcat [35]: 19 s⁻¹
- Km [36]: 6 µM
- kcat [36]: 52 s⁻¹
- Km [37]: 207 µM
- kcat [37]: 142 s⁻¹
- Km [38]: 15 µM
- kcat [38]: 51 s⁻¹
- Km [39]: 14 µM
- kcat [39]: 44 s⁻¹
